# From ChEMBL document CHEMBL5678817, “FTBMT, a Novel and Selective GPR52 Agonist, Demonstrates Antipsychotic-Like and Procognitive Effects in Rodents, Revealing a Potential Therapeutic Agent for Schizophrenia” (J Pharmacol Exp Ther, 2017)
# The source made the active and inactive calls.
# Assays:
# Mus musculus [1] = assay: Antipsychotic activity in methamphetamine-induced hyperactivity in ICR mouse assessed as minimum effective dose administered orally; type: functional; conditions: route po, read-out: MED
# [2] = target: G-protein coupled receptor 52 (Mus musculus) (UniProt P0C5J4); assay: Agonist activity at mouse GPR52 expressed in CHO cells assessed as increase in intracellular cAMP level upto 10 uM incubated for 30 mins by Alphascreen assay; type: functional, cell-based
# G-protein coupled receptor 52 (Mus musculus), sequence (P0C5J4 whole entry): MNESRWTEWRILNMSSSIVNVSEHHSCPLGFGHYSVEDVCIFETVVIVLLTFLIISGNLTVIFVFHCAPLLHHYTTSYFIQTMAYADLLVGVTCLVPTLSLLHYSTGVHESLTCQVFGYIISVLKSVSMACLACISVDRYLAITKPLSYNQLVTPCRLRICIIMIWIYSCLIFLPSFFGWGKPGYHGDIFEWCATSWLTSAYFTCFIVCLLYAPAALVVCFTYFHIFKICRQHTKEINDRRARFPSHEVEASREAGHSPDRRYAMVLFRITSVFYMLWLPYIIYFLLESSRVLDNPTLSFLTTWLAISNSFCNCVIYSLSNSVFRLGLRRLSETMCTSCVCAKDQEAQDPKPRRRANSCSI
# In short: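 CHO cells stably expressing human, mouse or rat GPR52, plus naïve CHO cells, at 10,000 cells/well. Stimulated in cAMP assay buffer for 30 min at 37 °C. Intracellular cAMP read by AlphaScreen.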
# [3] = target: Polyunsaturated fatty acid 5-lipoxygenase (Homo sapiens) (UniProt P09917); assay: Inhibition of […] (unknown origin) at 10 uM relative to control
# In short: (§1)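 Enzyme activity assays from the same 98-target biochemical panel. Single test concentration of 10 µM. Read-out is % inhibition of enzyme activity relative to control; negative percentages indicate activation of the enzyme.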
# [4] = target: Interstitial collagenase (Homo sapiens) (UniProt P03956); assay: Inhibition of MMP1 (unknown origin) at 10 uM relative to control; in short: as §1
# Interstitial collagenase (Homo sapiens), sequence (P03956 whole entry): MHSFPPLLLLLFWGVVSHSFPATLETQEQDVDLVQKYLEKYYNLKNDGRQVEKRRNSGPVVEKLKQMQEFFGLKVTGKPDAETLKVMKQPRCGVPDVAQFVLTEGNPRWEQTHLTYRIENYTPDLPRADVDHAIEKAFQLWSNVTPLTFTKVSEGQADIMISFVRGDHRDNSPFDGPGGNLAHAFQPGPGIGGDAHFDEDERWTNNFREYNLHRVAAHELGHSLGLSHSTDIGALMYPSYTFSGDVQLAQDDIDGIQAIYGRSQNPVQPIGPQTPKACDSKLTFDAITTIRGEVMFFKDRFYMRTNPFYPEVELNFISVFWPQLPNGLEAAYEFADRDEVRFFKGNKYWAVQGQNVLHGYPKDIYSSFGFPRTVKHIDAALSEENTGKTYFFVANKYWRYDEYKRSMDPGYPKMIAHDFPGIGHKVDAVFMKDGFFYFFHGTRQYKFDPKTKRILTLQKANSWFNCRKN
# [5] = target: Phosphodiesterase 4 (Homo sapiens) (UniProt P27815+Q08499+Q07343+Q08493); assay: Inhibition of PDE4 (unknown origin) at 10 uM relative to control; type: protein assay; in short: as §1
# [6] = target: cGMP-specific 3',5'-cyclic phosphodiesterase (Homo sapiens) (UniProt O76074); assay: Inhibition of PDE5 (unknown origin) at 10 uM relative to control; in short: as §1
# [7] = target: cAMP-dependent protein kinase (PKA) (Homo sapiens) (UniProt P22694+P17612+P22612); assay: Inhibition of Protein kinase A (unknown origin) at 10 uM relative to control; type: protein assay; in short: as §1
# [8] = target: Rho-associated protein kinase 1 (Homo sapiens) (UniProt Q13464); assay: Inhibition of ROCK1 (unknown origin) at 10 uM relative to control; in short: as §1
# [9] = target: Adenosine receptor A1 (Homo sapiens) (UniProt P30542); assay: Inhibition of Adenosine A1 receptor (unknown origin) at 10 uM relative to control
# In short: (§2)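 Single-point screen at 10 μM across receptor, ion channel and enzyme binding or activity assays. Expressed as percent inhibition versus control; negative values denote stimulation.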
# [10] = target: Alpha-1A adrenergic receptor (Homo sapiens) (UniProt P35348); assay: Inhibition of Adrenergic alpha1 receptor (unknown origin) at 10 uM relative to control; in short: as §2
# Alpha-1A adrenergic receptor (Homo sapiens), sequence (P35348 whole entry): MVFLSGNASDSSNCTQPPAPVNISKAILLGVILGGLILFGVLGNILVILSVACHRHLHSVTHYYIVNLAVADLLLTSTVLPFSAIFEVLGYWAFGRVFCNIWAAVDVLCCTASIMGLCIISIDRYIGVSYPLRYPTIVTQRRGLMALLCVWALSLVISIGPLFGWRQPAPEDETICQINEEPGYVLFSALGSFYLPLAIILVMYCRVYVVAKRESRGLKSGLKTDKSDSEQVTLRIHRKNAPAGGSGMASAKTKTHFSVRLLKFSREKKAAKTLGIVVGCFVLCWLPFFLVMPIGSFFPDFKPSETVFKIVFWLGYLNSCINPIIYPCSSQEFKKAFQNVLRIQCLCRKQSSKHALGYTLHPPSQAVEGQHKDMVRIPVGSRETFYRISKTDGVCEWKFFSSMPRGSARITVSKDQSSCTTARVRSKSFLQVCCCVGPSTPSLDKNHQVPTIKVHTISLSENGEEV
# [11] = target: B2 bradykinin receptor (Homo sapiens) (UniProt P30411); assay: Inhibition of Bradykinin B2 receptor (unknown origin) at 10 uM relative to control; in short: as §2
# B2 bradykinin receptor (Homo sapiens), sequence (P30411 whole entry): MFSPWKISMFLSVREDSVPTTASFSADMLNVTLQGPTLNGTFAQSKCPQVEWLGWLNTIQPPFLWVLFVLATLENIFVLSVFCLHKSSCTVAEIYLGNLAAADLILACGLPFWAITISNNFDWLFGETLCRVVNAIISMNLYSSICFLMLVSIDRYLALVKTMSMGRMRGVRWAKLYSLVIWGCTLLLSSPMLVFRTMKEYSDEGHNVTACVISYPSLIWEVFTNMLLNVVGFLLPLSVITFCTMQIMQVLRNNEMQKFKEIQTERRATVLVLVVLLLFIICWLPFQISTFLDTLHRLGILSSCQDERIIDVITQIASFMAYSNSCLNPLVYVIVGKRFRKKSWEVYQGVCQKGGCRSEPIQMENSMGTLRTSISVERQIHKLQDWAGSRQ
# [12] = target: T1, Voltage-gated L-type calcium channel (Homo sapiens, UniProt O60840+Q01668+Q13698+Q13936); assay: Inhibition of Calcium channel L-type (unknown origin) at 10 uM in presence of benzothiazepine relative to control; type: protein assay; conditions: probe benzothiazepine; in short: as §2
# [13] = target: T1, Voltage-gated L-type calcium channel; assay: Inhibition of Calcium channel L-type (unknown origin) at 10 uM in presence of dihydropyridine relative to control; type: protein assay; conditions: probe dihydropyridine; in short: as §2
# [14] = target: D(2) dopamine receptor (Homo sapiens) (UniProt P14416); assay: Inhibition of Dopamine D2 receptor (unknown origin) at 10 uM relative to control
# In short: (§3)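 Part of a 98-target external biochemical selectivity panel that used radioligand/receptor binding-type assays. Compound tested once at 10 µM. Results are reported as % inhibition versus control; negative values mean stimulation of receptor activity.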
# [15] = target: D(3) dopamine receptor (Homo sapiens) (UniProt P35462); assay: Inhibition of Dopamine D3 receptor (unknown origin) at 10 uM relative to control; in short: as §3
# D(3) dopamine receptor (Homo sapiens), sequence (P35462 whole entry): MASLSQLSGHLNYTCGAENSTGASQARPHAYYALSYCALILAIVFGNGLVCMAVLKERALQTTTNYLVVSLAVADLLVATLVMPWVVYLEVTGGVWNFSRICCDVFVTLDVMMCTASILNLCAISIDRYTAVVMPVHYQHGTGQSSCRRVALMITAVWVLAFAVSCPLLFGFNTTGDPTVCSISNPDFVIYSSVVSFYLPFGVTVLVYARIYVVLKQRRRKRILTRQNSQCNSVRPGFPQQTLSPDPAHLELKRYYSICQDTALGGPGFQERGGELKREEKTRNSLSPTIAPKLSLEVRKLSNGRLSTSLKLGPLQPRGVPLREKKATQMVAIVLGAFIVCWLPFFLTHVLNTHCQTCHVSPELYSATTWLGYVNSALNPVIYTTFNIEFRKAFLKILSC
# [16] = target: Glucocorticoid receptor (Homo sapiens) (UniProt P04150); assay: Inhibition of Glucocorticoid receptor (unknown origin) at 10 uM relative to control; in short: as §3
# Glucocorticoid receptor (Homo sapiens), sequence (P04150 whole entry): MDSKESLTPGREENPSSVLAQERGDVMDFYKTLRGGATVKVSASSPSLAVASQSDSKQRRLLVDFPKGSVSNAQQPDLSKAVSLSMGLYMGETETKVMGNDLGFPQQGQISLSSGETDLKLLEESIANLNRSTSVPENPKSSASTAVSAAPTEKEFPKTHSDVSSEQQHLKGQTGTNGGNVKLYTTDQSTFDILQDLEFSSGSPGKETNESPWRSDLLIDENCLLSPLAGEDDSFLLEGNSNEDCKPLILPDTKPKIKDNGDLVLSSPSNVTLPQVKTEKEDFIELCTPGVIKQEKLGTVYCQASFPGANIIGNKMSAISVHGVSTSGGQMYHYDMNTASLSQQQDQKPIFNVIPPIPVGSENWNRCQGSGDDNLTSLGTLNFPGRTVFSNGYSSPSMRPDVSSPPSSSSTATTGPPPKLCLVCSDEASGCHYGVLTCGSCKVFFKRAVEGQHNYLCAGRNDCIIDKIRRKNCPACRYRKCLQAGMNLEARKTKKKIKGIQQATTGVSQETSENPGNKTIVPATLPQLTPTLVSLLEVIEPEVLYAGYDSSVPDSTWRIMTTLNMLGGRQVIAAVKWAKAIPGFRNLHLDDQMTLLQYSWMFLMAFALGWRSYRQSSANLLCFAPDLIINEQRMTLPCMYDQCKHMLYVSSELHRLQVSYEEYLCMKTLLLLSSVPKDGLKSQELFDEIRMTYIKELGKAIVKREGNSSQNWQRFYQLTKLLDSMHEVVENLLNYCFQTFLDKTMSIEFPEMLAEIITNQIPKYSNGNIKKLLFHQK
# [17] = target: T2, Glutamate [NMDA] receptor (Homo sapiens) (UniProt Q05586+Q12879+Q13224+O15399+O60391+Q14957+Q8TCU5); assay: Inhibition of Glutamate NMDA receptor (unknown origin) at 10 uM relative to control; type: protein-complex assay; in short: as §3
# [18] = target: T2, Glutamate [NMDA] receptor (Homo sapiens); assay: Inhibition of Glutamate NMDA receptor (unknown origin) at 10 uM in presence of glycine relative to control; type: protein-complex assay; in short: as §3
# [19] = target: Delta-type opioid receptor (Homo sapiens) (UniProt P41143); assay: Inhibition of opioid delta receptor (unknown origin) at 10 uM relative to control
# Delta-type opioid receptor (Homo sapiens), sequence (P41143 whole entry): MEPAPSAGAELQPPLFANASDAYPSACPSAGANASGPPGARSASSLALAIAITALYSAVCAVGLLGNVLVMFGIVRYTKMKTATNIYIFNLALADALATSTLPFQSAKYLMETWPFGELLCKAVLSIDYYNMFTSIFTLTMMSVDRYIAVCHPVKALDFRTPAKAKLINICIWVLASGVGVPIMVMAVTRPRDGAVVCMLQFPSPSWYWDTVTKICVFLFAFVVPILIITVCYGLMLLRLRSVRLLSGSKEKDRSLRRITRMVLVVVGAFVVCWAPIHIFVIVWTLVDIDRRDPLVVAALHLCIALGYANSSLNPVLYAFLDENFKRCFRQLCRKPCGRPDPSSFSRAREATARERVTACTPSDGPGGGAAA
# In short: (§4)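 Binding and enzyme panel run by an outside contractor against receptors, ion channels and enzymes. Each assay used a single 10 μM test concentration, and results are expressed as percent inhibition. A negative value means stimulation of receptor activity or activation of enzyme activity.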
# [20] = target: Kappa-type opioid receptor (Homo sapiens) (UniProt P41145); assay: Inhibition of opioid kappa receptor (unknown origin) at 10 uM relative to control; in short: as §4
# Kappa-type opioid receptor (Homo sapiens), sequence (P41145 whole entry): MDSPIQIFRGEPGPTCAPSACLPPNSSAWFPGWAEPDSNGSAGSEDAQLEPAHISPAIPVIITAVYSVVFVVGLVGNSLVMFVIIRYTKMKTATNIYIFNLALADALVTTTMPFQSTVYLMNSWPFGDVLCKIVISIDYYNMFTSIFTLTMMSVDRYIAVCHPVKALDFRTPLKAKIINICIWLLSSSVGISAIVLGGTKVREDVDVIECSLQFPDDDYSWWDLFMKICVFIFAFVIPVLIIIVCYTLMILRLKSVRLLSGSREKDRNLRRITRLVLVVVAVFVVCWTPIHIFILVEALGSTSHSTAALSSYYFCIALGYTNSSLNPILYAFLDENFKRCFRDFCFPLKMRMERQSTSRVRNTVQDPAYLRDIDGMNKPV
# [21] = target: Mu-type opioid receptor (Homo sapiens) (UniProt P35372); assay: Inhibition of mu opioid receptor (unknown origin) at 10 uM relative to control; in short: as §4
# [22] = target: Thromboxane A2 receptor (Homo sapiens) (UniProt P21731); assay: Inhibition of Thromboxane A2 receptor (unknown origin) at 10 uM relative to control; in short: as §4
# Thromboxane A2 receptor (Homo sapiens), sequence (P21731 whole entry): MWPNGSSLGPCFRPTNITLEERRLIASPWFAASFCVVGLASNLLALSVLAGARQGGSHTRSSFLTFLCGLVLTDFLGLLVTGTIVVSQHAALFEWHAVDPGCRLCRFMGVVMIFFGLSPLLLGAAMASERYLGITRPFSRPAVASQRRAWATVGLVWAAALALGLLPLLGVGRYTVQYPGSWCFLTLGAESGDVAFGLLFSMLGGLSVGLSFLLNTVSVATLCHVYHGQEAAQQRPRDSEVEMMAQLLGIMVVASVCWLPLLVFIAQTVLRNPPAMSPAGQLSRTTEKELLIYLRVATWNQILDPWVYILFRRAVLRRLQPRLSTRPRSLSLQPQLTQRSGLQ
# [23] = target: Serotonin 2 (5-HT2) receptor (Homo sapiens) (UniProt P41595+P28223+P28335); assay: Inhibition of Serotonin 5-HT2 receptor (unknown origin) at 10 uM relative to control; type: protein assay; in short: as §3
# [24] = target: 5-hydroxytryptamine receptor 2B (Homo sapiens) (UniProt P41595); assay: Inhibition of Serotonin 5-HT2B receptor (unknown origin) at 10 uM relative to control; in short: as §3
# Homo sapiens = species: Homo sapiens; assay: Inhibition of Sigma receptor (unknown origin) at 10 uM relative to control; in short: as §3
# [25] = target: Sodium-dependent serotonin transporter (Homo sapiens) (UniProt P31645); assay: Inhibition of SERT receptor (unknown origin) at 10 uM relative to control; in short: as §3
# Sodium-dependent serotonin transporter (Homo sapiens), sequence (P31645 whole entry, looked up): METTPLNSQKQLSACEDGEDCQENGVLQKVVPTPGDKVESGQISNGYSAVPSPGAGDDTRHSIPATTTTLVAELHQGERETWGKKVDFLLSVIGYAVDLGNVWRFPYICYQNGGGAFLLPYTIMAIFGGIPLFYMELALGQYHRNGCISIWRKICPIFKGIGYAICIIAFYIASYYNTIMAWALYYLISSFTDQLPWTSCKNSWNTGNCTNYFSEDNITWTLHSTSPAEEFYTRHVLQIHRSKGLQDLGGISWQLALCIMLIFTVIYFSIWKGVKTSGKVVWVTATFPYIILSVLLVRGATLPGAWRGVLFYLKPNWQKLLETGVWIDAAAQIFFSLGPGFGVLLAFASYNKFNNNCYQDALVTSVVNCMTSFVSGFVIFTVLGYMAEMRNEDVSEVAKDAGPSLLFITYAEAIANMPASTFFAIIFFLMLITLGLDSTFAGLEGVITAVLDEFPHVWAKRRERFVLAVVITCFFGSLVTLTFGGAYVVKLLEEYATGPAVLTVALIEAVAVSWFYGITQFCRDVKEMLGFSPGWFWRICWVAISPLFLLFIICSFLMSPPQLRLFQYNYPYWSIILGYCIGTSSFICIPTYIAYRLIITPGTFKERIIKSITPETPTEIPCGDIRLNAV
# [26] = target: Neuromedin-K receptor (Homo sapiens) (UniProt P29371); assay: Inhibition of Tachykinin NK3 receptor (unknown origin) at 10 uM relative to control; in short: as §4
# [27] = target: G protein-coupled receptor 52 (Rattus norvegicus) (UniProt A0A8I5ZQK1); assay: Agonist activity at GPR52 in rat Striatal neuron assessed as increase in CREB phosphorylation […] by Alphascreen assay; type: cell-based; conditions: filed as agonist
# G protein-coupled receptor 52 (Rattus norvegicus), sequence (A0A8I5ZQK1 as listed by the source): as the sequence (P0C5J4 whole entry) above, with M14V, E250D, E333Q, A342G, Q348R counted along it
# Mus musculus [28] = assay: Antipsychotic activity in wild type mouse assessed as increase in phosphorylated CREB level in striatum at 30 mg/kg, po incubated for 60 mins by ELISA analysis; type: functional, organism-based
# [29] = Toxicity in ICR mouse assessed as catelepsy upto 100 mg/kg, po measured for 60 mins by bar test; type: organism-based; conditions: in vivo, 1 h
# In short: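 Male ICR mice (6–7 weeks) were dosed orally 60 min before testing. Forepaws were placed on a 2 mm bar set 6.5 cm high, and time on the bar was recorded with a 30 s cutoff. Each mouse was tested three times and the times averaged. n = 5–6.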
# Mus musculus [30] = assay: Antipsychotic activity in C57BL/6N mouse assessed as increase in c-fos positive cells in medial prefrontal cortex at 30 mg/kg, po measured for 2 hrs by immunohistochemistry analysis; type: functional, organism-based
# Mus musculus [31] = assay: Pro-cognitive activity in C57BL/6N mouse assessed as increase in c-fos gene expression in hippocampus at 3 to 30 mg/kg, po measured after 2 hrs […]; type: functional, organism-based; conditions: dose 3-30 mg/kg
compound,measurement,setting,value
Cc1cc(-n2nc(Cc3cc(F)cc(C(F)(F)F)c3)nc2C)ccc1C(N)=O [TP-024],minimal effective dose,Mus musculus [1],10 mg/kg
same,Activity,[2],inactive
same,inhibition,[3],-5%
same,inhibition,[4],-3%
same,inhibition,[5],6%
same,inhibition,[6],24%
same,inhibition,[7],17%
same,inhibition,[8],9%
same,inhibition,[9],33%
same,inhibition,[10],3%
same,inhibition,[11],16%
same,inhibition at 10 µM,[12],19%
same,inhibition at 10 µM,[13],-2%
same,inhibition,[14],5%
same,inhibition,[15],8%
same,inhibition,[16],12%
same,inhibition,[17],-7%
same,inhibition,[18],3%
same,inhibition,[19],4%
same,inhibition,[20],-9%
same,inhibition,[21],-10%
same,inhibition,[22],-6%
same,inhibition,[23],14%
same,inhibition,[24],6%
same,inhibition,Homo sapiens,28%
same,inhibition,[25],8%
same,inhibition,[26],20%
same,Activity,[27],Active
same,Activity,Mus musculus [28],Active
same,Activity,[29],Non-Toxic
same,Activity,Mus musculus [30],Active
same,Activity,Mus musculus [31],Active
